The results in this text go back to ChEMBL document CHEMBL1126882, “Orally active central dopamine and serotonin receptor ligands: 5-, 6-, 7-, and 8-[[trifluoromethyl)sulfonyl]oxy]-2-(di-n-propylamino)tetralins and the formation of active metabolites in vivo” (J Med Chem, 1993).

In assay [1] the target is T1, Dopamine receptor (Rattus norvegicus) (UniProt P25115+P19020+P30729+P18901+P61169). Nature of the assay: Effective dose for half-maximal decrease in the accumulation of DOPA in reserpinized rat brain striatal area by sc administration. It is filed as functional, organism-based. The gist of the method:
(§1)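 Male Sprague-Dawley rats (200-300 g) got reserpine 5 mg/kg sc 18 h before. The test drug (saline) was given sc or po (po rats fasted 18 h), with NSD 1015, 30 min before decapitation. DOPA and 5-HTP in limbic, striatal and hemispheral tissue were measured by HPLC-ED. ED50 (half-maximal decrease) was taken from 4-6-dose curves, with deviation estimated graphically from SEM.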

The test system of assay [2] is Rattus norvegicus. Kind of assay: post-synaptic agonistic effects by increase in locomotor activity at the dose of 1.0 umol/kg, sc in reserpinized rat. Type of assay: functional. The gist of the method: (§2)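 Male Sprague-Dawley rats (200-300 g) given reserpine 5 mg/kg sc in the neck 18 h before testing. The test compound, in 0.9% saline, was given sc in the neck (n = 4-5). Rats were placed singly in photocell motility meters right after dosing. Counts were recorded over 30 min, alongside gross behavioural observation of 5-HT and DA signs. Statistics: ANOVA with Fischer's PLSD versus reserpine controls.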

Assay [3] deals with Rattus norvegicus. Kind of assay: Effective dose for half-maximal decrease in the accumulation of 5-hydroxytryptophan (5-HTP) in reserpinized rat brain limbic area by sc administration; Inactive. Type of assay: functional, organism-based. The gist of the method:
as §1

Assay [4] deals with Rattus norvegicus. Kind of assay: Effective dose for half-maximal decrease in the accumulation of 5-hydroxytryptophan (5-HTP) in reserpinized rat brain hemispheral area by sc administration; Inactive. Type of assay: functional, organism-based. The gist of the method:
as §1

In assay [5] the test system is Rattus norvegicus. Nature of the assay: Effective dose for half-maximal decrease in the accumulation of 5-hydroxytryptophan (5-HTP) in reserpinized rat brain striatal area by sc administration; Inactive. It is filed as functional, organism-based. The gist of the method:
as §1

Assay [6] is filed under the species Rattus norvegicus. Nature of the assay: DA agonist induced behavior was charecterised by increased locomotion, sniffing and licking.+ indicates low intensity of behavioral effect. Type of assay: functional, organism-based. The gist of the method: as §2
Assay [7] concerns the target T1, Dopamine receptor (Rattus norvegicus). Nature of the assay: Effective dose for half-maximal decrease in the accumulation of DOPA in reserpinized rat brain limbic area by sc administration. Type of assay: functional, organism-based. The gist of the method: as §1
Assay [8] deals with T2, 5-hydroxytryptamine receptor 1A (Rattus norvegicus, UniProt P19327).
T2 sequence (P19327 whole entry): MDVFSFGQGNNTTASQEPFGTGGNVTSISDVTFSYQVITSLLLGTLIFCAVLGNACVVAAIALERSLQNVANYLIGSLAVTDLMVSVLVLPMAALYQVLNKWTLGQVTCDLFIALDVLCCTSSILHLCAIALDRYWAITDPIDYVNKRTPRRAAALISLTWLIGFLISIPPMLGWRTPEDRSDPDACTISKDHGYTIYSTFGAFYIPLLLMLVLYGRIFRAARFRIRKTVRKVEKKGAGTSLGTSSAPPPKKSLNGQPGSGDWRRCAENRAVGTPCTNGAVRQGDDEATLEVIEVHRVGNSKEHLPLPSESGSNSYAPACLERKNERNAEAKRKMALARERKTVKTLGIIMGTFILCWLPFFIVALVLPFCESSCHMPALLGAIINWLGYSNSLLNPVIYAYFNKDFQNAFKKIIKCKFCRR
Kind of assay: Binding affinity against 5-hydroxytryptamine 1A receptor in homogenated rat brain tissue, using by [3H]8-OH-DPAT as radioligand. Type of assay: tissue-based. The gist of the method: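 Rat brain homogenate was washed and preincubated in 50 mM Tris (pH 8.0) containing NaCl, CaCl2 and MgCl2, plus 10 μM pargyline. Nonspecific binding was defined with 10 μM 5-HT. Six drug concentrations (10⁻⁴-10⁻⁹ M) were tested, triplicate or single run. IC50 came from a semilog plot with linear regression.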

The target of assay [9] is T1, Dopamine receptor (Rattus norvegicus). Kind of assay: Effective dose for half-maximal decrease in the accumulation of DOPA in reserpinized rat brain hemispheral area by sc administration; Inactive. Type of assay: functional, organism-based. The gist of the method:
as §1

The test system of assay [10] is Rattus norvegicus. Nature of the assay: post-synaptic agonistic effects by increase in locomotor activity at the dose of 12.5 umol/kg, sc in reserpinized rat (p<0.005). It is filed as functional. The gist of the method:
as §2

Assay [11] deals with T3, D(2) dopamine receptor (Rattus norvegicus, UniProt P61169). Kind of assay: Binding affinity against dopamine receptor D2 in rat brain tissue using [3H]spiperone. It is filed as tissue-based. The gist of the method:
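Rat striatal membranes were prepared in 50 mM potassium phosphate (pH 7.4). They were incubated with 0.5 nM [3H]spiperone (3 mg original tissue) for 10 min at 37 °C. Specific binding was defined with 10 μM 6,7-ADTN. Six drug concentrations (10⁻⁴-10⁻⁹ M) were tested, in triplicate or in a single experiment.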

Assay [12] has as its target T3, D(2) dopamine receptor. Kind of assay: Binding affinity against dopamine receptor D2 in homogenated rat brain tissue, using by ([3H]N00437) as radioligand. It is filed as tissue-based. The gist of the method: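 Striata from male Wistar rats were washed in Tris (pH 7.5) containing EDTA, KCl and CaCl2. Tissue (1.25 mg original) was incubated with 0.2 nM [3H]-N-0437 (final) for 90 min at 25 °C, then filtered and counted by scintillation. Nonspecific binding was defined with 1 μM 6,7-ADTN. IC50 was read from a hand-fitted sigmoid curve, in triplicate.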

Assay [13] has as its system Rattus norvegicus. Kind of assay: post-synaptic agonistic effects by increase in locomotor activity at the dose of 50 umol/kg, sc in reserpinized rat (p<0.005). Type of assay: functional.
Assay [14] deals with Rattus norvegicus. Kind of assay: Effective dose for half-maximal decrease in the accumulation of 5-hydroxytryptophan (5-HTP) in reserpinized rat brain limbic area by sc administration; partial response at the highest dose tested. It is filed as functional, organism-based. The gist of the method:
as §1

Assay [15] deals with T1, Dopamine receptor (Rattus norvegicus). Kind of assay: Effective dose for half-maximal decrease in the accumulation of DOPA in reserpinized rat brain hemispheral area by sc administration; partial response at the highest dose tested. Type of assay: functional, organism-based. The gist of the method: as §1
The nature of assay [16]: Effective dose for half-maximal decrease in the accumulation of 5-hydroxytryptophan (5-HTP) in reserpinized rat brain hemispheral area by sc administration. Type of assay: functional. The gist of the method: as §1
Assay [17] is described as follows: Effective dose for half-maximal decrease in the accumulation of 5-hydroxytryptophan (5-HTP) in reserpinized rat brain striatal area by sc administration. Type of assay: functional. The gist of the method:
as §1

Assay [18] deals with T1, Dopamine receptor (Rattus norvegicus). Kind of assay: Effective dose for half-maximal decrease in the accumulation of DOPA in reserpinized rat brain striatal area by sc administration; partial response at the highest dose tested. Type of assay: functional, organism-based. The gist of the method: as §1
Assay [19] is described as follows: Effective dose for half-maximal decrease in the accumulation of 5-hydroxytryptophan (5-HTP) in reserpinized rat brain limbic area by sc administration. Type of assay: functional. The gist of the method:
as §1

The species entered for assay [20] is Rattus norvegicus. Kind of assay: 5-HT behavioral syndrome was determined by observing flat body posture and forepaw threading in rat.++ indicates […] intensity of behavioral effect. Type of assay: functional, organism-based. The gist of the method: as §2
The target of assay [21] is T1, Dopamine receptor (Rattus norvegicus). Kind of assay: Effective dose for half-maximal decrease in the accumulation of DOPA in reserpinized rat brain limbic area by sc administration; partial response at the highest dose tested. It is filed as functional, organism-based. The gist of the method: as §1
In assay [22] the test system is Rattus norvegicus. Kind of assay: Effective dose for half-maximal decrease in the accumulation of 5-hydroxytryptophan (5-HTP) in reserpinized rat brain striatal area by sc administration; partial response at the highest dose tested. It is filed as functional, organism-based. The gist of the method: as §1

Structures are written as SMILES. The source made the active and inactive calls. The calls are words filed in the database; no cut-off is given here.

T3 sequence (P61169 whole entry): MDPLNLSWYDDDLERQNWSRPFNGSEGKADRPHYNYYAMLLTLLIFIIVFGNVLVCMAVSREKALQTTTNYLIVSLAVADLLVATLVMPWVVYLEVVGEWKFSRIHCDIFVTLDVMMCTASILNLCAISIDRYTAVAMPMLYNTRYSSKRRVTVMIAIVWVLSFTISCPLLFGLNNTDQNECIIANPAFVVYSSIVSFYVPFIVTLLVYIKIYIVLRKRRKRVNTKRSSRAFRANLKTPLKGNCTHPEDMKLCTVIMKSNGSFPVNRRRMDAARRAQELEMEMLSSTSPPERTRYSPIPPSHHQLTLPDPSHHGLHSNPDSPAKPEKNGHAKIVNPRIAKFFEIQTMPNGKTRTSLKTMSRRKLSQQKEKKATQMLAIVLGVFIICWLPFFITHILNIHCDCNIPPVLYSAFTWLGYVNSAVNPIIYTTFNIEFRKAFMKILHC

For the compound `CCCN(CCC)C1CCc2ccc(O)cc2C1` (stereo unspecified), the ED50 in [1] and in [7] was 0.03 µmol/kg in each case. The Counts/30 in the assay with Rattus norvegicus [2] was 160 counts/30 min. For the same compound, the ED50 result (with Rattus norvegicus [3]; with Rattus norvegicus [4]; with Rattus norvegicus [5]; in [9]) was “inactive” in each case. Besides, the Behavioral observation entry in the assay listed under Rattus norvegicus [6] was “Partially active”. Moreover, in [8], the Ki was 2.8 µM.
For `CCCN(CCC)C1CCc2cc(OS(=O)(=O)C(F)(F)F)ccc2C1` (stereo unspecified), the ED50 was determined as 1.3 µmol/kg in assay [1] and 2 µmol/kg in assay [7]. The ED50 result (in the assay with Rattus norvegicus [3]; with Rattus norvegicus [4]; in the assay on Rattus norvegicus [5]; in [9]) was “inactive” throughout. In the assay with Rattus norvegicus [10], this compound had a Counts/30 of 80 min. The Ki on D(2) dopamine receptor [11] turned out to be 1.57 µM; on D(2) dopamine receptor [12] it was 0.099 µM; in assay [8] it was 16 µM. Besides, in the assay filed under Rattus norvegicus [6], the Behavioral syndrome entry is “Partially active”.
Consider `CCCN(CCC)C1CCc2ccc(OS(=O)(=O)C(F)(F)F)cc2C1` (stereo unspecified), for which the median effective dose (ED50) was 0.4 µmol/kg in assay [1]; “Weak activity” in the assay with Rattus norvegicus [14]; 1.6 µmol/kg in [7]; “Weak activity” in assay [15]; 27 µmol/kg in assay [16]; 34 µmol/kg in [17]. Further, in the assay with Rattus norvegicus [13], the Counts/30 was 170 min. In addition, the values for the Ki (on D(2) dopamine receptor [11]; on D(2) dopamine receptor [12]; in assay [8]) were 1.3 µM, 0.15 µM and 0.36 µM, respectively.
Turning to `CCCNC1CCc2cccc(OS(=O)(=O)C(F)(F)F)c2C1` (stereo unspecified), in the assay with Rattus norvegicus [13], the Counts/30 is reported as 120 min. Moreover, the ED50 entry in [18] was “Weak activity”; in assay [19] it was 1.2 µmol/kg; in assay [15] it was “Weak activity”; in [16], 1.1 µmol/kg; in assay [21], “Weak activity”; in assay [17], 0.8 µmol/kg. The Behavioral syndrome entry in the assay filed under Rattus norvegicus [20] is “Active”. Besides, the Ki at D(2) dopamine receptor [11] amounted to 1.36 µM; in assay [8], 0.0038 µM.
`CCCN(CCC)C1CCc2ccc(OC)cc2C1` (stereo unspecified): the ED50 entry (in assay [18]; in the assay on Rattus norvegicus [22]; with Rattus norvegicus [14]; in assay [21]) was “Weak activity” in each case. Also, the ED50 entry (in the assay on Rattus norvegicus [4]; in [9]) was “inactive” throughout.
